# Structures can show the parent of a compound that is named as a salt.
# Columns and labels:
# [1] = target: T1, Adrenergic receptor alpha-1 (Rattus norvegicus, UniProt P15823+P23944+P43140); assay: Alpha-1-Adrenoceptor blocking activity as antagonism of (-)-norepinephrine induced contractions of epididymal vas deferens; type: functional, tissue-based
# T1 sequence (P15823 whole entry): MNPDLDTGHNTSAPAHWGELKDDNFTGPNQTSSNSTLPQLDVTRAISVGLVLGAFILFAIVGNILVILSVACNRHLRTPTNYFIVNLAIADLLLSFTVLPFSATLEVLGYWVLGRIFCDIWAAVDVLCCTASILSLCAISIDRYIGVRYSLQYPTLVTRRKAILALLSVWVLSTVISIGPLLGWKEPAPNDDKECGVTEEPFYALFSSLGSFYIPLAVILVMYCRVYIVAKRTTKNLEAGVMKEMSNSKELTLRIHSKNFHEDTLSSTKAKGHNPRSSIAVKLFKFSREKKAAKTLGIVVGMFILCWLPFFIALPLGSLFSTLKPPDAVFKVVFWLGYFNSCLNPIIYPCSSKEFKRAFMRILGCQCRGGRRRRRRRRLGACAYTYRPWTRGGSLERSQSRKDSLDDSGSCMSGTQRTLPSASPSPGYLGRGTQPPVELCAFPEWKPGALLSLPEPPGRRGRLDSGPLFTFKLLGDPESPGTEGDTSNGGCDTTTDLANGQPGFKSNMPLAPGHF
# T1 sequence (P23944 whole entry): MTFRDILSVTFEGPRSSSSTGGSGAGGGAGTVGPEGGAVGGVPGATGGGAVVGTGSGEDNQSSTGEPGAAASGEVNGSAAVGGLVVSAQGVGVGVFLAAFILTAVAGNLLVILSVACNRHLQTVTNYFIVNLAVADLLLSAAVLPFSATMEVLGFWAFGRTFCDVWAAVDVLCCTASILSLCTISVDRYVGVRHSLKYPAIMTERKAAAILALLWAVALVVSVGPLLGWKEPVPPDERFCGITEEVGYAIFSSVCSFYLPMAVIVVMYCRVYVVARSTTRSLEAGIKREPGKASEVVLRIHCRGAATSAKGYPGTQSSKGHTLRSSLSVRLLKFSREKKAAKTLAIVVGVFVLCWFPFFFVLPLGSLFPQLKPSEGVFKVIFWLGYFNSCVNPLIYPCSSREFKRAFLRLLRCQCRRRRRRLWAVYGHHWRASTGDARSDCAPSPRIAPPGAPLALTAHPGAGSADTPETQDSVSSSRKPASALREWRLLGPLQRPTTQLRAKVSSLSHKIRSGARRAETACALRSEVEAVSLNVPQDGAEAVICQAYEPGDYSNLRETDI
# T1 sequence (P43140 whole entry): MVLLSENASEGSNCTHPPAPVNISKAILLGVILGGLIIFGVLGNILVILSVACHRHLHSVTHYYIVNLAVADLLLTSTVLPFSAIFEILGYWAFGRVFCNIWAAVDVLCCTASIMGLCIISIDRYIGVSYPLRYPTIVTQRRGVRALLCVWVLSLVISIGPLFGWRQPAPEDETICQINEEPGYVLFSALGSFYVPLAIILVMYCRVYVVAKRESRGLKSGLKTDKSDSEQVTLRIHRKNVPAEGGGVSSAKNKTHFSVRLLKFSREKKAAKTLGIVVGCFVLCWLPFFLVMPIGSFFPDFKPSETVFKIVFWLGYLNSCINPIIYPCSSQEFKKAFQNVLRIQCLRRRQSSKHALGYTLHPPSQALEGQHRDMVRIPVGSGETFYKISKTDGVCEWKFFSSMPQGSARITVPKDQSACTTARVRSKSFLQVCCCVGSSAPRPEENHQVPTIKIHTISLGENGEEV
# Rattus norvegicus = species: Rattus norvegicus; assay: (§1) Alpha-2-adrenoceptor blocking activity was determined by antagonism of clonidine induced depression of the twitch responses of the field stimulated prostatic portion of the vas deferens and the potency was expressed as pA2.; type: functional; settings: read-out: pA2 (converted)
# [2] = Selectivity as the ratio of pA2 value against alpha 1 receptor to that of alpha-2 receptor.
# Method in brief: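 Ratio computed as the antilog of the α1 pA2 minus the α2 pA2. The α1 pA2 came from rat epididymal vas deferens against norepinephrine, and the α2 pA2 from field-stimulated prostatic vas deferens against clonidine.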
# [3] = target: T2, Adrenergic receptor alpha-2 (Rattus norvegicus, UniProt P22086+P19328+P22909); assay: as §1; type: functional, tissue-based
# T2 sequence (P22086 whole entry): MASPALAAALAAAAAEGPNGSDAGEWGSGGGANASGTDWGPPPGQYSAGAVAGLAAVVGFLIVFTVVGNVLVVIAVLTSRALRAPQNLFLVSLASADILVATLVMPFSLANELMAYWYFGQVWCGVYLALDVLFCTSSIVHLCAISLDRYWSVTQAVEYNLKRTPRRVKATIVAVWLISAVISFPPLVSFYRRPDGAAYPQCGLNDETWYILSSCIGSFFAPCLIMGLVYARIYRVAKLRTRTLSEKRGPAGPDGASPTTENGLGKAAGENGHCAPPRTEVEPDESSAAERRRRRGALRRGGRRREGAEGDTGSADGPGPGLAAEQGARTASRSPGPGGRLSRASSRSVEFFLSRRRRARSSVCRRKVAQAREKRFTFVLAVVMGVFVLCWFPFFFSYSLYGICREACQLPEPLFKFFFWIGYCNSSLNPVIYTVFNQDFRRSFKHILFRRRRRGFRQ
# T2 sequence (P19328 whole entry): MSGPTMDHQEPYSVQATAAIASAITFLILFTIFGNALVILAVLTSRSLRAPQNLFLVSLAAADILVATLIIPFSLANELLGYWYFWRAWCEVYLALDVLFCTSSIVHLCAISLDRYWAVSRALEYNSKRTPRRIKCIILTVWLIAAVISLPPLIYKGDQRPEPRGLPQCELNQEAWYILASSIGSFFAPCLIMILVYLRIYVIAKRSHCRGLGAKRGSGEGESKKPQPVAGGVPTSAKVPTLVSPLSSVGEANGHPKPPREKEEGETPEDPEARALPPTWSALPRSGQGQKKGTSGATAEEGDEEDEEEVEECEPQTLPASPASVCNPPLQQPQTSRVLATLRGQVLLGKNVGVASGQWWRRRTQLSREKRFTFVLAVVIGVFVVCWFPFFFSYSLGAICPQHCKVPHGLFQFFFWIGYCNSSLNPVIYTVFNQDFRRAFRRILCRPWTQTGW
# T2 sequence (P22909 whole entry): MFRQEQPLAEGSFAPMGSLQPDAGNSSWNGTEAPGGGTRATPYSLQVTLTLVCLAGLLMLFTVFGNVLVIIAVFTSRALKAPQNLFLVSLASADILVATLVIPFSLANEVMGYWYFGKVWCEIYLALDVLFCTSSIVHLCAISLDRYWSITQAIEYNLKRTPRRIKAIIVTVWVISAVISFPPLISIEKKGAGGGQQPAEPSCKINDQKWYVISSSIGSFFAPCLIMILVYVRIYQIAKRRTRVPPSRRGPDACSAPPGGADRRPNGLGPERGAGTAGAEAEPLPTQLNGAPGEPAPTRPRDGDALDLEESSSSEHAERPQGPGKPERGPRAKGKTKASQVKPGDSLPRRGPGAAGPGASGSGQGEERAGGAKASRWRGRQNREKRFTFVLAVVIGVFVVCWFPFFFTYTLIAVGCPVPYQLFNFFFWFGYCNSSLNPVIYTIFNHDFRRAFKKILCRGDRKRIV
# Method in brief: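 Field stimulation 0.1 Hz, 3-ms pulses, 10–35 V. Propranolol, cocaine and deoxycorticosterone present. After 1 h, one tissue was given antagonist for 30 min and the contralateral tissue served as control. Clonidine curves for 50% twitch inhibition gave dose ratios. Three concentrations (two if limited above 30 μM), n≥5; Schild or van Rossum pA2.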
# [4] = target: T1, Adrenergic receptor alpha-1; assay: Alpha-1 adrenergic receptor blocking activity was assessed by antagonism of (-)-norepinephrine induced contractions of the epididymal portion of the vas deferens and the potency was expressed as pA2.; type: functional, tissue-based
# Method in brief: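 Male albino rat (175–200 g) epididymal vas deferens, 14 mm, in Krebs at 37 °C gassed 95% O2–5% CO2, 0.4 g load, with propranolol 1 μM, cocaine 10 μM, deoxycorticosterone acetate 40 μM. ≥1 h equilibration. Cumulative norepinephrine curves: second as control, third after 30 min antagonist. Time-matched untreated tissues. Schild pA2 from EC50 dose ratios, three antagonist concentrations, n≥5 each.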
pA2 [1],Selectivity ratio [2],pA2 [3],pA2 [4],Structure (SMILES),Kb (Rattus norvegicus)
7.18,65,–,–,COc1cc2nc(N(C)CCN(C)C(=O)c3ccco3)nc(N)c2cc1OC.Cl,4.27 µM
7.22,11,–,–,COc1cc2nc(NCC3COc4ccccc4O3)nc(N)c2cc1OC.Cl (stereo unspecified),0.676 µM
7.86,89,5.91,–,COc1cc2nc(N(C)CCOc3c(OC)cccc3OC)nc(N)c2cc1OC.Cl,–
8.81,3890,–,–,COc1cc2nc(NCCNC(=O)c3ccco3)nc(N)c2cc1OC.Cl,6.03 µM
7.88,87,–,–,COc1cc2nc(NCCOc3c(OC)cccc3OC)nc(N)c2cc1OC.Cl,1.15 µM
7.19,22,–,–,Cl.O=C(NCCNCC1COc2ccccc2O1)c1ccco1 (stereo unspecified),1.41 µM
6.45,55,–,–,COc1cccc(OC)c1OCCN1CCN(C(=O)c2ccco2)CC1.Cl,19.5 µM
–,0.59,–,6.05,Cl.O=C(c1ccco1)N1CCN(CC2COc3ccccc3O2)CC1 (stereo unspecified),0.525 µM
–,347,–,–,"COc1cccc(OC)c1OCCNCC1COc2ccccc2O1 (stereo unspecified) [2- (2,6-DIMETHOXYPHENOXYETHYL)AMINOMETHYL-1,4-BENZODIOXANE HYDROCHLORIDE (WB 4101)]",0.513 µM

# Reference: ChEMBL document CHEMBL1123052, “Structure-activity relationships for prazosin and WB 4101 analogues as alpha 1-adrenoreceptor antagonists” (J Med Chem, 1985)
